Screens: PubChem, Sanford-Burnham Center for Chemical Genomics
Compounds with a hit are over-represented: about 2.3% of the library has one in this group of screens.
Diaph act CS: activates diaphorase or chemically reduces, flagging diaphorase assay artifacts | Diaphorase/resazurin coupled assay, resorufin fluorescence, 16 min; hits give high values; 1 = vehicle wells, 0 = NADH-free wells | AID 1229 | activation factor at 20 µM | hit rate 0.005% among 190,000;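 active = diaphorase activity raised at least twofold by the compound at 20 µM; inactive = activation factor below 2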
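Test system: Clostridium kluyveri diaphorase, purified enzyme; input: enzyme 0.07 U/mL final; buffer or medium: 50 mM HEPES pH 7.4 with 4.542 mM MgCl2, 0.005% Tween 20; also added: 0.114 mM NADH and 0.1 mM resazurin, final amounts; schedule: 16 min enzyme reaction, ambient temperature; technique: fluorescence of resorufin, 544 nm excitation, 590 nm emission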
FLuc inh counter: counter-screen for luciferase assay inhibitors: firefly luciferase inhibition. P08659. ATPLite firefly luciferase biochemical luminescence, 10 min. inhibition, % at 10 µM. hit rate 1.5% among 200,000;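 active = inhibition above about 50% when tested at 10 µM, limit read from the data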
Target sequence (P08659 whole entry, looked up): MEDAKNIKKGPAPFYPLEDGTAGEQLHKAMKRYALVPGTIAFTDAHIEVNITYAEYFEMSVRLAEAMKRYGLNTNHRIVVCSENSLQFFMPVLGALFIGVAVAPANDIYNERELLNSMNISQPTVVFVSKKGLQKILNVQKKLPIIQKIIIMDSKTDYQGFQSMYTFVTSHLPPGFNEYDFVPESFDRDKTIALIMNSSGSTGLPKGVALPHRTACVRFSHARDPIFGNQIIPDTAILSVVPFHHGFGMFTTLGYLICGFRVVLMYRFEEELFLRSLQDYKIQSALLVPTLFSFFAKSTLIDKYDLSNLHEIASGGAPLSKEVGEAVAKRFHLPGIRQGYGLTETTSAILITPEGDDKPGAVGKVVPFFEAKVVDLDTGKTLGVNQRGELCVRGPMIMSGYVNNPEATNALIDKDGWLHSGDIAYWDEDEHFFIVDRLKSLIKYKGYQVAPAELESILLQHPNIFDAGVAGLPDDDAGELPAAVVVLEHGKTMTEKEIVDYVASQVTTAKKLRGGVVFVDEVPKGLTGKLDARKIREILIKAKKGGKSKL
G6PDH CS: L. mesenteroides G6PDH inhibition counter-screen | Purified L. mesenteroides G6PDH, diaphorase/resazurin coupled fluorescence, 45 min | inhibition, % at 5 µM | hit rate 0.12% among 200,000 | AID 1020; in the data active = inhibition above about 50%
Diaph inh CS: counter-screen for diaphorase-based assays: diaphorase inhibitors and chemical oxidizers. diaphorase resazurin-to-resorufin fluorescence, NADH, 16 min; bacterial (C. kluyveri) enzyme, not human. hit rate 0.69% among 190,000. inhibition, % at 20 µM;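 active = primary screen inhibition at 20 µM above a set limit, cut at about 50% in these data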;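 also: plate controls were DMSO with full reaction for no effect and wells lacking NADH for full effect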
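Test system: Clostridium kluyveri diaphorase enzyme / Quantity: diaphorase at 0.14 U/mL in enzyme working solution / Incubation: 16-min room-temperature incubation before reading / Benchmarks: NADH-free wells as positive control, DMSO-only neutral wells / Signal: resorufin fluorescence 544/590 nm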
FLuc stim CS: affects firefly luciferase, flagging false hits in luciferase stimulation screens; P08659; ATPlite luciferase biochemical, luminescence, 10 min; 0 = ATP-free wells, 1 = DMSO control; activation factor at 10 µM; 200,000 tested, under 10 active; AID 1027;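 active = luciferase activation factor, scaled between plate controls, of at least 2 with compound at 10 µM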
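Material: Luciferase/luciferin reagent mix; Doses: test compounds dosed from 2 mM stocks in 100% DMSO; Schedule: 10 min incubation after luciferase reagent addition, room temperature; Measured by: luminescence from luciferase reaction; Read-out: luminescence gain marking luciferase activators.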
* = called active by the depositor.

How did O=C1NC(=O)/C(=C\c2ccc(O)cc2O)S1 do in these assays?
Diaph act CS: 0.2; FLuc inh counter: 2; G6PDH CS: 28; Diaph inh CS: 82*; FLuc stim CS: 1

What do the screens show for `Cc1cc(/C=c2/sc3nc4ccccc4n3c2=O)c(C)n1-c1ccccn1`?
Diaph act CS: 0.5; FLuc inh counter: 90*; G6PDH CS: 10; Diaph inh CS: 52*; FLuc stim CS: 0.1

Results for Cc1ccc(NCc2nnc(SCC(=O)O)n2-c2ccc(C)cc2)cc1 ?
FLuc inh counter: 82*; G6PDH CS: 22; FLuc stim CS: 0.2

Results for O=C(Nc1ccc2nc(-c3ccccn3)[nH]c2c1)C1CCCCC1 ?
Diaph act CS: 0.9; FLuc inh counter: 63*; G6PDH CS: -22; Diaph inh CS: 8; FLuc stim CS: 0.4

How did Cc1ccc(C)c(N=Nc2nc3ccccc3n2C)c1 do in these assays?
Diaph act CS: 1; FLuc inh counter: 75*; G6PDH CS: 4; Diaph inh CS: 4; FLuc stim CS: 0.2

How did O=C(CCCCCNC(=S)Nc1ccccc1)C[N+](=O)[O-] do in these assays?
Diaph act CS: 0.9; FLuc inh counter: 0; G6PDH CS: 3; Diaph inh CS: 7; FLuc stim CS: 1

How did CCOc1ccc(-c2c[n+]3c(n2-c2ccccc2)CCCCC3)cc1 do in these assays?
Diaph act CS: 0.9; FLuc inh counter: -1; G6PDH CS: 6; Diaph inh CS: 14; FLuc stim CS: 1

What do the screens show for `CNc1nc(-c2ccc3c(c2)CCN3C(=O)c2ccccc2F)cs1`?
Diaph act CS: 0.7; FLuc inh counter: 65*; G6PDH CS: 14; Diaph inh CS: 27; FLuc stim CS: 0.4

Results for CC(=NCc1ccco1)c1c(C)[nH]n(-c2nc3ccccc3s2)c1=O ?
Diaph act CS: 0.9; FLuc inh counter: 35; G6PDH CS: 5; Diaph inh CS: 8; FLuc stim CS: 0.6

How did O=C(COc1ccc(CO)cc1)Nc1ccc(F)cc1 do in these assays?
Diaph act CS: 1; FLuc inh counter: -3; G6PDH CS: -2; Diaph inh CS: 3; FLuc stim CS: 1

What do the screens show for `COc1ccccc1OCC(=O)Nn1c(=S)[nH]c2ncccc2c1=O`?
Diaph act CS: 1; FLuc inh counter: -8; G6PDH CS: -18; Diaph inh CS: 3; FLuc stim CS: 1.1

What do the screens show for `O=C(N/N=C/c1ccsc1)c1ccccn1`?
Diaph act CS: 0.9; FLuc inh counter: 52*; G6PDH CS: 8; Diaph inh CS: 11; FLuc stim CS: 0.5

What do the screens show for `CC(=O)Nc1ccc(S(=O)(=O)Nc2nc3ccccc3nc2Nc2ccc(S(N)(=O)=O)cc2)cc1`?
Diaph act CS: 0.8; FLuc inh counter: -1; G6PDH CS: 2; Diaph inh CS: 15; FLuc stim CS: 1

How did CCC(C)C(NC(=O)OC(C)(C)C)C(=O)NC(C(=O)NC(C)C(N)=O)C(C)C (configuration not stated) do in these assays?
Diaph act CS: 1; FLuc inh counter: -3; G6PDH CS: 4; Diaph inh CS: -1; FLuc stim CS: 1

What do the screens show for `C[C@]12CC[C@@H]3c4cc(O)c(O)cc4CC[C@H]3[C@@H]1CC[C@@H]2O`?
Diaph act CS: 0.3; FLuc inh counter: 0; G6PDH CS: 29; Diaph inh CS: 66*; FLuc stim CS: 1

Results for Nc1nc(-c2ccc3c(c2)CCCC3)cs1 ?
Diaph act CS: 1.1; FLuc inh counter: 58*; G6PDH CS: 9; Diaph inh CS: -12; FLuc stim CS: 0.4

How did O=C(NCC1CCCO1)C(=O)NCC(c1ccco1)N1CCN(c2ccccc2)CC1 (configuration not stated) do in these assays?
Diaph act CS: 1; FLuc inh counter: -2; G6PDH CS: 5; Diaph inh CS: 1; FLuc stim CS: 1

Results for O=C(NC1CC1)C1CCN(C2CCN(C(=O)/C=C/c3ccc(F)cc3)CC2)CC1 ?
Diaph act CS: 1; FLuc inh counter: -3; G6PDH CS: 6; Diaph inh CS: -4; FLuc stim CS: 1

Results for Cc1nnc(SCc2cc(=O)[nH]c(=S)[nH]2)s1 ?
Diaph act CS: 0.4; FLuc inh counter: -4; G6PDH CS: 10; Diaph inh CS: 64*; FLuc stim CS: 1

What do the screens show for `CCOc1cc2c(C#N)c(N3CCOCC3)nc(N)c2c(N)n1`?
Diaph act CS: 0.4; FLuc inh counter: -6; G6PDH CS: 18; Diaph inh CS: 64*; FLuc stim CS: 1.1

Results for Cc1ccnc(Sc2ncccc2[N+](=O)[O-])n1 ?
Diaph act CS: 0.9; FLuc inh counter: -4; G6PDH CS: -4; Diaph inh CS: 12; FLuc stim CS: 1

How did C=CCNc1nc(NCc2ccccc2)c(C#N)c2c1CN(C)CC2 do in these assays?
Diaph act CS: 0.4; FLuc inh counter: -2; G6PDH CS: 12; Diaph inh CS: 63*; FLuc stim CS: 1

Results for CCn1c(-c2ccc(N(C)C)cc2)nc2ccccc21 ?
Diaph act CS: 0.9; FLuc inh counter: 85*; G6PDH CS: 0; Diaph inh CS: 8; FLuc stim CS: 0.2

Results for CN(C)c1ccc(C(=O)n2nnc3ccccc32)cc1 ?
Diaph act CS: 1; FLuc inh counter: 81*; G6PDH CS: 0; Diaph inh CS: -2; FLuc stim CS: 0.2

Results for Nc1nc(SCc2ccc(Cl)cc2Cl)nc2nc3c(cc12)CCCC3 ?
Diaph act CS: 1.1; FLuc inh counter: -2; G6PDH CS: -5; Diaph inh CS: -14; FLuc stim CS: 1

How did COc1ccc(/C=C2\CC/C(=C\c3ccc(OC)c(OC)c3)C2=O)cc1OC do in these assays?
Diaph act CS: 0.8; FLuc inh counter: 66*; G6PDH CS: 12; Diaph inh CS: 20; FLuc stim CS: 0.3

Results for C(=N\Nc1nc2ccccc2[nH]1)/c1cccs1 ?
Diaph act CS: 0.9; FLuc inh counter: 68*; G6PDH CS: 10; Diaph inh CS: 6; FLuc stim CS: 0.3

How did COc1ccc(C2(CNC(=O)c3ccc(OC)c([N+](=O)[O-])c3)CCCCC2)cc1OC do in these assays?
Diaph act CS: 0.9; FLuc inh counter: -5; G6PDH CS: 4; Diaph inh CS: 13; FLuc stim CS: 1

Results for O=C(Cc1nc2ccccc2[nH]c1=O)c1ccccc1 ?
Diaph act CS: 1; FLuc inh counter: 58*; G6PDH CS: -4; Diaph inh CS: 3; FLuc stim CS: 0.4

Results for O=C(Nc1ccc2nc(-c3ccco3)[nH]c2c1)c1cccs1 ?
Diaph act CS: 0.7; FLuc inh counter: 77*; G6PDH CS: 7; Diaph inh CS: 29; FLuc stim CS: 0.2

Results for O=C(Nc1cccc(O)c1)c1noc2c1CCc1ccccc1-2 ?
Diaph act CS: 0.9; FLuc inh counter: 87*; G6PDH CS: 1; Diaph inh CS: 14; FLuc stim CS: 0.1
